Experimental data collected from several papers.
Protocols differ between the studies behind these lines.
Target: Serine/threonine-protein kinase PAK 4 (PAK4, Homo sapiens, UniProt O96013)

SMILES | test | setting | measurement | value
Cc1[nH]c(/C=C2\C(=O)Nc3ccc(F)cc32)c(C)c1C(=O)N[C@H]1CCN(C(=O)N(C)C)C1 | enzyme activity, inhibitor | 0.1 µM | remaining activity | 109%
COc1cc(/C=C/C(=O)CC(=O)/C=C/c2ccc(O)c(OC)c2)ccc1O | enzyme activity, inhibitor | 1 µM | activity vs control | 78%
CCN(CC)CCNC(=O)c1c(C)[nH]c(/C=C2\C(=O)Nc3ccc(F)cc32)c1C | enzyme activity, inhibitor | 0.1 µM | remaining activity | 90%
Nc1ncnc2occ(-c3ccc(NC(=O)Nc4cc(C(F)(F)F)ccc4F)cc3)c12 | cell-free assay, inhibitor | 20 µM | remaining signal | 61%
C=CC(=O)Nc1cc(Nc2nccc(Nc3cc(Cl)c(F)cc3C(C)(C)O)n2)c(OC)cc1N1CC[C@@H](N(C)C)C1 | enzyme activity, inhibitor | 1 µM | inhibition | 5%
Cc1c(NC(=O)c2cc(C(N)=O)nc3cc(F)ccc23)c(C(F)(F)F)nn1Cc1ccc(C(C)(C)C)cc1 | cell-free assay, competition with immobilised ligand | 1 µM | remaining binding | 100%
FC(F)c1nc2ccccc2n1-c1nc(N2CCOCC2)nc(N2CCOCC2)n1 | enzyme activity, inhibitor | 10 µM | remaining activity | 92%
N#CCCc1ccc2c(c1)-c1[nH]c3ccc([N+](=O)[O-])cc3c1CC(=O)N2 | cell-free assay | 0.5 µM | remaining signal | 86.4%
CCN(CC)CCNC(=O)c1c(C)[nH]c(/C=C2\C(=O)Nc3ccc(F)cc32)c1C | enzyme activity, inhibitor | 0.3 µM | inhibition | -9%
CS(=O)(=O)N1CCCC(NC(=O)[C@H](CCC2CCCCC2)NC(=O)c2ccc(CNc3ncnc4c3nnn4-c3ccccc3)cc2)C1 (stereo partly shown) | cell-free assay, competition with immobilised ligand | 0.1 µM | remaining binding | 100%
CSc1nc(C)c(-c2ccnc(Nc3ccc(N4CCOCC4)cc3)c2)[nH]1 | enzyme activity, inhibitor | 10 µM | inhibition | -3.9%
NS(=O)(=O)c1cc(NC(=O)C2(c3ccccc3Cl)CC2)ccc1Oc1cccc(Cl)c1 | cell-free assay, competition with immobilised ligand | 1 µM | remaining binding | 74%
CNC(=O)c1cc(Oc2ccc(NC(=O)Nc3ccc(Cl)c(C(F)(F)F)c3)cc2)ccn1 | enzyme activity, inhibitor | 0.3 µM | inhibition | -11%
CCc1ccccc1C(=O)Nc1n[nH]c2c(C)c(F)c(C3C(C#N)=C(C)N(C)C(C)=C3C#N)cc12 | cell-free assay, competition with immobilised ligand | 1 µM | remaining binding | 100%
CS(=O)(=O)Nc1cccc(-c2csc(NC(=O)CSc3nc4nccnc4c(=O)n3CCc3ccccc3)n2)c1 | enzyme activity, inhibitor | 10 µM | inhibition | 4%
CCN(CC)c1ccc(C2=NNC(=O)CC2C)cc1[N+](=O)[O-] (stereo not shown) | enzyme activity, inhibitor | 10 µM | remaining activity | 98%
CC(C)(O)[C@H]1CC[C@H](Nc2ccc3ncc(-c4cccc(C(F)(F)F)c4)n3n2)CC1 | enzyme activity, inhibitor | 1 µM | remaining activity | 98%

SMILES | test | setting | measurement | value
Cc1ccc(Nc2nccc(N(C)c3ccc4c(C)n(C)nc4c3)n2)cc1S(N)(=O)=O | enzyme activity, inhibitor | 10 µM | inhibition | 35%
Cc1cc(NC(=O)c2cccc3cc(-c4cccc5[nH]nc(N)c45)ccc23)ccc1F | enzyme activity, inhibitor | 0.1 µM | activity vs control | 97%
COc1cc(Nc2cnc(C#N)c(O[C@H](C)CN(C)C)n2)ncc1-c1cnn(C)c1 | enzyme activity, inhibitor, radiometric | 1 µM | remaining activity | 87%
O=C(Nc1cnn(-c2csc(C(=O)NC3COC3)c2)c1)Nc1c(F)cccc1Cl | enzyme activity, inhibitor | 5 µM | remaining activity | 107%
Oc1cccc(-c2nc(N3CCOCC3)c3oc4ncccc4c3n2)c1 | enzyme activity, inhibitor | 10 µM | remaining activity | 70%
CC(C)(C)c1nc2c(s1)c1nc(N)ncc1c1ccc(NS(=O)(=O)c3c(F)cccc3F)c(F)c12 | enzyme activity, inhibitor, radiometric | 1 µM | remaining activity | 86%
FC(F)(F)Oc1cccc(-c2cnc3ccc(-c4ccncc4)nn23)c1 | enzyme activity, inhibitor, radiometric | 5 µM | activity vs control | 64%
O=C1NC(c2ccccn2)Sc2ccccc21 (stereo not shown) | cell-free assay, competition with immobilised ligand | 1 µM | remaining binding | 84%
COc1cc(-c2cc(-c3ccc(N4CCNCC4)cc3)cnc2C)cc(OC)c1OC | enzyme activity, inhibitor | 1 µM | inhibition | 4%
COc1cc2ncnc(Nc3ccc(F)c(Cl)c3)c2cc1OCCCN1CCOCC1 | cell-free assay | 0.5 µM | remaining signal | 90.2%
CC1=C(C#N)C(c2ccc3c(c2)c(NC(=O)c2ccccc2C)nn3C)C(C#N)=C(C)N1 | cell-free assay, competition with immobilised ligand | 1 µM | remaining binding | 100%
Cc1ccc(NC(=O)c2ccc(C)c(C(F)(F)F)c2)cc1C#Cc1nn(C2CCC(O)CC2)c2ncnc(N)c12 (stereo not shown) | cell-free assay | 10 µM | remaining signal | 88%
Nc1nc(Nc2ccccc2)sc1C(=O)c1c(F)cccc1F | enzyme activity, inhibitor | 10 µM | remaining activity | 47%
C[C@@H]1CN(c2cc(-c3n[nH]c4ccc(OC5(C)CC5)cc34)ncn2)C[C@H](C)O1 | cell-free assay, competition with immobilised ligand | 0.1 µM | remaining binding | 97%
Oc1ccc(-c2nc(-c3ccncc3)c(-c3ccc(F)cc3)[nH]2)cc1 | cell-free assay | 0.5 µM | remaining signal | 98.6%
CCC(=O)N[C@H]1CC[C@@H](C(=O)N(C)c2ccc(-c3nc4ccccc4o3)cc2)C1 | cell-free assay, competition with immobilised ligand | 1 µM | remaining binding | 100%
Nc1nc(NC2CCCCC2)sc1C(=O)c1ccccc1 | enzyme activity, inhibitor | 10 µM | remaining activity | 88%
